{
  "source": "paper PMC7249612",
  "about": "(Biochemistry, 2016)",
  "key": {"[1]": {"system": "LoxA", "experiment": "LoxA secondary product profile", "format": "biochemical, Pseudomonas aeruginosa", "details": "10 μM substrate; for times slower relative to the Kcat with AA: pH 7.0"}, "[2]": {"system": "LoxA", "experiment": "LoxA substrate preference", "format": "biochemical, Pseudomonas aeruginosa", "details": "initial rate at 10 μM substrate, pH 7.0, relative to AA", "how_it_was_run": "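His6-tagged LoxA was expressed in E. coli BL21(DE3), purified on Ni-NTA, and dosed by iron content. About 7 nM enzyme started each reaction. Each fatty acid substrate was C18 HPLC-purified and used at 10 μM in 25 mM HEPES pH 7.0 without Triton X-100. Initial rate of conjugated diene formation was followed at 234 nm (ε 25000 M−1cm−1) and expressed relative to the AA rate.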"}, "[3]": {"system": "P. aeruginosa biofilm growth", "experiment": "Abiotic microtiter biofilm assay", "format": "cell-based, Pseudomonas aeruginosa", "details": "1 μg LoxA protein added to loxA mutant or wild-type bacteria", "how_it_was_run": "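Wild-type PAO1 and loxA::Tn strains were grown overnight in Luria broth at 37 °C with 225 rpm shaking. Cultures were diluted 1:30 in minimal essential medium in 96-well plates, with or without 1 μg recombinant LoxA protein. Plates were incubated 24 h at 37 °C without agitation. Medium was removed, biofilms were washed and stained with crystal violet, and growth was read as absorbance at 550 nm.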"}, "[4]": {"system": "P. aeruginosa biofilm growth on human airway epithelial cells", "experiment": "Biotic biofilm assay on airway epithelial cells", "format": "cell-based, Pseudomonas aeruginosa", "details": "recombinant protein delivered to airway epithelial cells", "how_it_was_run": "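16HBE human bronchial epithelial cells were seeded at 7.4×10^4 per 6.5 mm transwell and polarized at air-liquid interface for 7 days. Cells were rinsed in MEM, and washed bacteria (wild-type PAO1 or loxA::Tn) were added at MOI 25–30. After 1 h, apical medium was replaced with MEM + 0.4% L-arginine for 5 h at 37 °C. Recombinant LoxA was added apically in MEM at increasing doses. Biofilms were released with 0.1% Triton X-100 and serially diluted for CFU/ml. Three experiments were run.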"}},
  "data": [
    {"molecule": "CCCCC[C@H](O)/C=C/C=C\\C/C=C\\C/C=C\\CCCC(=O)O", "note": "[15-HETE]", "values": [
      {"measurement": "times slower relative to the Kcat with AA", "setting": "[1]", "result": "100,000 times"}
    ]},
    {"molecule": "CCCCCC(/C=C/C=C\\C/C=C\\C/C=C\\CCCC(=O)O)OO", "note": "(stereo not drawn) [15-HpETE, 15-hydroperoxyeicosatetraenoic acid]", "values": [
      {"measurement": "times slower relative to the Kcat with AA", "setting": "[1]", "result": "10,000 times"}
    ]},
    {"molecule": "CCCCC/C=C\\C/C=C\\C/C=C\\C/C=C\\CCCC(=O)O", "note": "[AA, arachidonic acid]", "values": [
      {"measurement": "% AA Rate (10 μM)", "setting": "[2]", "result": 100, "unit": "%"},
      {"measurement": "Relative Kcat", "setting": "[1]; Kcat of LoxA with AA set to 1, unitless", "result": 1}
    ]},
    {"molecule": "LoxA protein: purified recombinant P. aeruginosa 15-lipoxygenase added to biofilm assays (protein, UniProt Q9I4G8 20-685, looked up) Lipoxygenase LoxA: NDSIFFSPLKYLGAEQQRSIDASRSLLDNLIPPSLPQYDNLAGKLARRAVLTSKKLVYVWTENFGNVKGVPMARSVPLGELPNVDWLLKTAGVIVELIVNFVASLPASAAAQFERIATGLSGDLEAARQVHEALLEEAKNDPAAAGSLLLRFTELQTRVIAILTRVGLLVDDILKSASNLVTQRGQGDGLNRFRAVFGTLRLPEVADSFRDDEAFAYWRVAGPNPLLIRRVDALPANFPLGEEQFRRVMGADDSLLEAAASRRLYLLDYAELGKLAPSGAVDKLLTGTGFAYAPIALFALGKDRARLLPVAIQCGQDPATHPMFVRPAESESDLYWGWQMAKTVVQVAEENYHEMFVHLAQTHLVSEAFCLATQRTLAPSHPLHVLLAPHFEGTLFINEGAARILLPSAGFIDVMFAAPIQDTQATAGGNRLGFDFYRGMLPESLKARNVDDPLALPDYPYRDDGLLVWNAIRQWAADYVAVYYASDGDVTADVELAAWVGEVIGSGKVAGFRPITGRSQLVEVLTMVIFTASAQHAAVNFPQPSMMTYAPAICAMSAAPAPDSPSGKSEADWLKMMPPTLVALEKVNIYHLLGSVYHGRLGDYRQTGFPYAPVFSDRRVTASGGPLERFQARLKEVEATIRTRNQARRRPYEYLLPSRIPASTNI", "values": [
      {"measurement": "effect on abiotic biofilm growth", "setting": "[3]", "result": "did not alter biofilm growth"},
      {"measurement": "effect on biotic biofilm growth of loxA transposon mutant", "setting": "[4]", "result": "This decrease could be complemented"}
    ]}
  ]
}
